Experimental data reported in the M2OR odorant receptor database.

What was measured:
Conditions in all cases: stereoisomer not certain
UniProt Q7TRX0 = target: T1, UniProt Q7TRX0
T1 sequence (whole entry): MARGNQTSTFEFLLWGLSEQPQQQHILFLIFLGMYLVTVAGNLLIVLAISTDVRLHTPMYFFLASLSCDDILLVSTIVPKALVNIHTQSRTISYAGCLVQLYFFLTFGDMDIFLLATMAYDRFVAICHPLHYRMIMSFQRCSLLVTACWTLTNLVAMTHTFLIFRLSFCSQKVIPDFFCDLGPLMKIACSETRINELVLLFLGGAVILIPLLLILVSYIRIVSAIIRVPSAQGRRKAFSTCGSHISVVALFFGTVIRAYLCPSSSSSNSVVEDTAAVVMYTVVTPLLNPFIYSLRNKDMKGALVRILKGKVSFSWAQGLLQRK
Summary of the method: (§1)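 Each receptor–molecule pair is labelled responsive or non-responsive (inactive) according to whether the original authors judged the measured signal statistically different from baseline. The data were taken from the main text and supplementary material of published papers and checked for typos and inconsistencies. Assay methods differed by source, with transient luciferase assays in mammalian cell lines being common.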

UniProt Q8VF43 = target: T2, UniProt Q8VF43
T2 sequence (whole entry): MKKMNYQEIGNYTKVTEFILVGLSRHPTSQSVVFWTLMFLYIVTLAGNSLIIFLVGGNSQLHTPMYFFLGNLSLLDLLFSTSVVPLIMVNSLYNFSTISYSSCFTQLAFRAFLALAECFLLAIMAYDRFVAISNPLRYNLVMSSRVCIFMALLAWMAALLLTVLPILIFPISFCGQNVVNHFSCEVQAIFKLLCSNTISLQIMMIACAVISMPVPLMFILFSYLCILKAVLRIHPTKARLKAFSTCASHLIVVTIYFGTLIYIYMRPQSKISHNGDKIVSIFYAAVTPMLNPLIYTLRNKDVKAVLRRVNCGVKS
Summary of the method: as §1

UniProt Q8VF52 = target: T3, UniProt Q8VF52
T3 sequence (whole entry): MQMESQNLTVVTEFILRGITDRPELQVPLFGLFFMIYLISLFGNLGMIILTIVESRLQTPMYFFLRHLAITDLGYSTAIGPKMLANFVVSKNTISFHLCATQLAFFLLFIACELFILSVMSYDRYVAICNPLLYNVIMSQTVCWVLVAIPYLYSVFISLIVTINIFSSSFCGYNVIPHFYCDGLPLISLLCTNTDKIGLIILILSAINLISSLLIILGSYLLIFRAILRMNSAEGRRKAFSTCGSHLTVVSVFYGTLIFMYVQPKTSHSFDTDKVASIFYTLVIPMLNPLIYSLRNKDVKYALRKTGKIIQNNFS
Summary of the method: as §1

UniProt Q8VFM8 = target: T4, UniProt Q8VFM8
T4 sequence (whole entry): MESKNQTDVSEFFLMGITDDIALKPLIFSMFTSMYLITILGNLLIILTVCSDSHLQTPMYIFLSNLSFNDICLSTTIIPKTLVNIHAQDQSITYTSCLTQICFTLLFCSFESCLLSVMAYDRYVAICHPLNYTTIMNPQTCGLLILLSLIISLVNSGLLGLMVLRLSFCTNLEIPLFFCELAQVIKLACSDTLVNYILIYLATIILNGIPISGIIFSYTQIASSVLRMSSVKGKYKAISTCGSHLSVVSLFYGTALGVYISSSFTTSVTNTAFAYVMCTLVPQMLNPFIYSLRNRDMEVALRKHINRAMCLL
Summary of the method: as §1

UniProt Q8VF06 = target: UniProt Q8VF06
Chain of UniProt Q8VF06 (Q8VF06 as listed by the source): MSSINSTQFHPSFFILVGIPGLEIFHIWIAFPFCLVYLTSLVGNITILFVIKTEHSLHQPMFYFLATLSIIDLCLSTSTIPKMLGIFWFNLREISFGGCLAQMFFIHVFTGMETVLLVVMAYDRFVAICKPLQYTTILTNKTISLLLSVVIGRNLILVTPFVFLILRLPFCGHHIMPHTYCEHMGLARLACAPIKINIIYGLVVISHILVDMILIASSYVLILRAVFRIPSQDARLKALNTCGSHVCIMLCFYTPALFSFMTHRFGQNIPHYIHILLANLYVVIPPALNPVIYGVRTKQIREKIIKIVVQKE
Summary of the method: as §1

UniProt Q8VF87 = target: UniProt Q8VF87
Chain of UniProt Q8VF87 (Q8VF87 as listed by the source): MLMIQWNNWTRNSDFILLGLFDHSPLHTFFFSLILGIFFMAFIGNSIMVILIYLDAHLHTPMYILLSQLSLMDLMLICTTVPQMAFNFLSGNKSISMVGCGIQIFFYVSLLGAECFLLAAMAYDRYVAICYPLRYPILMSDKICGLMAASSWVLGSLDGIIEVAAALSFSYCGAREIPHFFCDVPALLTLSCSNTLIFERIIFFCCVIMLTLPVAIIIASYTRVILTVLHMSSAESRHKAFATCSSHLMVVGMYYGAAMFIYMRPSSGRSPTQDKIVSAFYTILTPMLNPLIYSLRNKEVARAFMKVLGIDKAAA
Summary of the method: as §1

Measured: odorant receptor agonist call

CC(C)CCN
inactive: UniProt Q7TRX0 | UniProt Q8VF43 | UniProt Q8VF52 | UniProt Q8VFM8

CCc1occc(=O)c1O
inactive: UniProt Q7TRX0 | UniProt Q8VF43 | UniProt Q8VF52 | UniProt Q8VFM8

CCC(C)c1nccnc1OC (stereo not given)
inactive: UniProt Q7TRX0 | UniProt Q8VF43 | UniProt Q8VF52 | UniProt Q8VFM8

O=C(O)CCCCCCCCCCCBr
active: UniProt Q8VF06

CCSCC
inactive: UniProt Q7TRX0 | UniProt Q8VF43 | UniProt Q8VF52 | UniProt Q8VFM8

CCCCCCCCCC=CC=O
inactive: UniProt Q7TRX0 | UniProt Q8VF43 | UniProt Q8VF52 | UniProt Q8VFM8

CC1CCC(C(C)C)C(=O)C1 (stereo not given)
inactive: UniProt Q7TRX0 | UniProt Q8VF43 | UniProt Q8VF52 | UniProt Q8VFM8

CCCCOC(=O)CCC
inactive: UniProt Q8VF06

CCSSCC
inactive: UniProt Q7TRX0 | UniProt Q8VF43 | UniProt Q8VF52 | UniProt Q8VFM8

CCCCCC=CCCC=O
inactive: UniProt Q7TRX0 | UniProt Q8VF43 | UniProt Q8VF52 | UniProt Q8VFM8

CNc1ccccc1C(=O)OC
inactive: UniProt Q7TRX0 | UniProt Q8VF43 | UniProt Q8VF52 | UniProt Q8VFM8

CCCCCCCCCCC(=O)O
inactive: UniProt Q8VF06

O=C(O)CCCCCCCCC(=O)O
inactive: UniProt Q7TRX0 | UniProt Q8VF43 | UniProt Q8VF52 | UniProt Q8VFM8

CCc1nccnc1CC
inactive: UniProt Q7TRX0 | UniProt Q8VF43 | UniProt Q8VF52 | UniProt Q8VFM8

CCCCCCCCCCCC(=O)O
inactive: UniProt Q8VF06

CCCCCOC(=O)CC
inactive: UniProt Q7TRX0 | UniProt Q8VF43 | UniProt Q8VF52 | UniProt Q8VFM8

CC=CC(=O)C1=C(C)CCCC1(C)C
inactive: UniProt Q7TRX0 | UniProt Q8VF43 | UniProt Q8VFM8
active: UniProt Q8VF52

CC(CC=O)CCCC(C)(C)O (stereo not given)
inactive: UniProt Q7TRX0 | UniProt Q8VF43 | UniProt Q8VF52 | UniProt Q8VFM8

CCC(S)C(C)CO (stereo not given)
inactive: UniProt Q8VF87

C1CCOC1
inactive: UniProt Q7TRX0 | UniProt Q8VF43 | UniProt Q8VF52 | UniProt Q8VFM8
